In ChEMBL document CHEMBL2169814, “Structure-based design, synthesis, and characterization of dual hotspot small-molecule HIV-1 entry inhibitors” (J Med Chem, 2012):
The source made the active and inactive calls. The calls are words filed in the database; no cut-off is given here.

Tests used:
[1] = Inhibition of recombinant HIV-1 YU2 envelope glycoprotein-120 assessed as inhibition of viral entry in canine Cf2Th cells expressing CD4/CCR5 after 2 to 4 hrs by luciferase activity based luminescence assay; assay type: cell-based, Human immunodeficiency virus 1
Method in brief: (§1)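 Single-round luciferase-encoding recombinant HIV-1 pseudotyped with wild-type or mutant YU2 Env, made in 293T cells and dosed by RT units. Cf2Th/CD4-CCR5 cells seeded 24 h before. […] Cells lysed by freeze-thaw; luciferase read by luminometer.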

[2] = Binding affinity to HIV-1 YU2 gp120 at 80 to 130 uM by VP-ITC analysis; parameters: species or system Human immunodeficiency virus 1
[3] = Inhibition of ampotrophic murine leukemia virus envelope glycoprotein assessed as inhibition of viral entry in canine Cf2Th cells expressing human CD4 and CCR5 after 2 to 4 hrs by luciferase activity based luminescence assay
[4] = test system: Human immunodeficiency virus 1; assay: Antiviral activity against HIV-1 YU2 infected in canine Cf2Th-CCR5 cells assessed as activation of viral infectivity after 2 to 4 hrs by luminometer relative to NBD-556; assay type: functional, organism-based
[5] = test system: Human immunodeficiency virus 1; assay: Antiviral activity against HIV-1 YU2 infected in canine Cf2Th-CCR5 cells assessed as activation of viral infectivity after 2 to 4 hrs by luminometer relative to JRC-I-191; assay type: functional, organism-based
[6] = test system: Human immunodeficiency virus 1; assay: Increase in binding of full length of HIV1 YU2 gp120 expressed into 17b in canine Cf2Th-CCR5 by SPR assay
[7] = test system: Human immunodeficiency virus 1; assay: Increase in binding of minimal core of HIV1 YU2 gp120 into 17b in canine Cf2Th-CCR5 by SPR assay
[8] = Cytotoxicity against canine Cf2Th-CD4-CCR5 assessed as cell viability at 1 to 100 uM after 48 hrs by luminometer; assay type: cell-based, Canis lupus familiaris; conditions: dog, thymocyte
Method in brief: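 Cf2Th/CD4-CCR5 cells were seeded at 6×10^3/well 24 h ahead and exposed to compound at 1–100 μM (DMSO at 2% as control) for 2–4 h at 37°C. Medium was then topped up and cells were incubated 48 h at 37°C. After 30 min at room temperature, CellTiter-Glo was added for 5–10 min, and luminescence was read for 5 s.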

[9] = test system: Human immunodeficiency virus 1; assay: Antiviral activity against HIV-1 clade C Env pseudovirus assessed as geometric mean titer for virus neutralization to infect human TZM-bl cells by luciferase assay; assay type: functional, organism-based
Method in brief: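 Env-pseudoviruses were made in 293T cells cotransfected with rev/env plasmid and the env-deficient pSGΔ3env backbone, then harvested at 2 days. Virus (MOI ~0.01–0.1) was preincubated 30 min at 37°C with serially diluted compound in medium containing 10% DMSO, in duplicate, then used to infect TZM-bl cells. Luciferase read-out; IC50 from a 5-parameter Hill fit; geometric mean across isolates.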

[10] = test system: Human immunodeficiency virus 1; assay: Antiviral activity against HIV-1 YU2 infected in canine Cf2Th-CCR5 cells assessed as activation of viral infectivity after 2 to 4 hrs by luminometer relative to TS-II-224; assay type: functional, organism-based
[11] = test system: Human immunodeficiency virus 1; assay: Antiviral activity against HIV-1 clade B Env pseudovirus assessed as geometric mean titer for virus neutralization to infect human TZM-bl cells by luciferase assay; assay type: functional, organism-based; conditions: Human immunodeficiency virus 1, clade B
Method in brief: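 Env-pseudoviruses made in 293T cells co-transfected with rev/env plasmid and env-deficient backbone (pSGΔ3env); supernatants harvested at 2 days, filtered. Virus (MOI ~0.01–0.1) preincubated 30 min at 37°C with serially diluted reagent (media with 10% DMSO), duplicate wells, then used to infect TZM-bl cells. Luciferase read-out; 5-parameter hill fit gives IC50/IC80; geometric mean titer across isolates.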

[12] = test system: Envelope glycoprotein gp160 (Human immunodeficiency virus type 1 group M subtype B (isolate HXB2)(HIV-1)), P04578 [S375W]; assay: Inhibition of recombinant HIV-1 YU2 envelope glycoprotein-120 S375W mutant assessed as inhibition of viral entry in canine Cf2Th cells expressing CD4/CCR5 after 2 to 4 hrs by luciferase activity based luminescence assay; assay type: cell-based; conditions: Human immunodeficiency virus 1; method in brief: as §1
[13] = Inhibition of recombinant HIV-1 JRFL envelope glycoprotein-120 assessed as inhibition of viral entry in canine Cf2Th cells expressing CD4/CCR5 after 2 to 4 hrs by luciferase activity based luminescence assay; assay type: cell-based, Human immunodeficiency virus 1
Method in brief: (§2)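 Single-round luciferase-reporter viruses were made in 293T cells with Gag-Pol packaging and Env plasmids (A-MLV Env plus rev), then normalized by RT activity. […] Cf2Th/CD4-CCR5 or CD4-CXCR4 targets were exposed for 2–4 h, cultured 48 h, lysed by freeze-thaw, and luciferase was read.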

[14] = Inhibition of recombinant HIV-1 89.6 envelope glycoprotein-120 assessed as inhibition of viral entry in canine Cf2Th cells expressing CD4/CCR5 after 2 to 4 hrs by luciferase activity based luminescence assay; assay type: cell-based, Human immunodeficiency virus 1; method in brief: as §2
[15] = Inhibition of recombinant HIV-1 ADA envelope glycoprotein-120 assessed as inhibition of viral entry in canine Cf2Th cells expressing CD4/CCR5 after 2 to 4 hrs by luciferase activity based luminescence assay; assay type: cell-based, Human immunodeficiency virus 1; method in brief: as §2
[16] = Inhibition of recombinant HIV-1 HXBc2 envelope glycoprotein-120 assessed as inhibition of viral entry in canine Cf2Th cells expressing CD4/CCR5 after 2 to 4 hrs by luciferase activity based luminescence assay; assay type: cell-based, Human immunodeficiency virus 1; method in brief: as §2
[17] = Inhibition of recombinant HIV-1 KB9 envelope glycoprotein-120 assessed as inhibition of viral entry in canine Cf2Th cells expressing CD4/CCR5 after 2 to 4 hrs by luciferase activity based luminescence assay; assay type: cell-based, Human immunodeficiency virus 1; method in brief: as §2

In the case of `CC1(C)CC(NC(=O)C(=O)Nc2ccc(Br)cc2)CC(C)(C)N1`, the IC50 [1] is reported as > 100 µM, the Kd [2] is reported as 2.2 µM and the IC50 [3] is reported as > 100 µM. The Activity [4] was “Active”.
With `CN1C(C)(C)CC(NC(=O)C(=O)Nc2ccc(Cl)c(F)c2)CC1(C)C` the Activity [5] was “Active”, the IC50 [1] was 48.8 µM and the Activity [6] was “Active”. The IC50 [3] was 93.4 µM and the Activity [7] was “Active”.
For `N=C(N)N[C@H]1Cc2ccccc2[C@@H]1NC(=O)C(=O)Nc1ccc(Cl)c(F)c1.O=CO`, the IC50 [1] was 22.9 µM, the Kd [2] was 0.25 µM and the Activity [8] was “Non-toxic”. The Activity [9] was “Active”, the Activity [6] was “Active” and the IC50 [3] was > 100 µM. For the same molecule, the Activity [7] was “Active”, the Activity [10] was “inactive” and the IC50 [11] was 7.9 µM. For the same molecule, the Activity [12] was “inactive”.
In the case of `CC1(C)CC(NC(=O)C(=O)Nc2ccc(Cl)c(F)c2)CC(C)(C)N1`, the IC50 [1] is reported as 54.4 µM, the IC50 [3] is reported as > 100 µM and the Activity [4] is reported as “Active”.
With `N[C@@H]1Cc2ccccc2[C@H]1NC(=O)C(=O)Nc1ccc(Cl)c(F)c1` the IC50 [1] was 86.9 µM, the Kd [2] was 1.1 µM and the IC50 [13] was 50 µM. The IC50 [14] was 50 µM, the IC50 [15] was 50 µM and the Activity [6] was “Active”. For the same molecule, the IC50 [16] was 50 µM, the IC50 [3] was 85.9 µM and the IC50 [17] was 50 µM. For the same molecule, the Activity [7] was “Active” and the Activity [10] was “Active”.
For `N=C(N)N[C@@H]1Cc2ccccc2[C@H]1NC(=O)C(=O)Nc1ccc(Cl)c(F)c1`, the IC50 [1] was 21.3 µM, the Kd [2] was 0.3 µM and the Activity [9] was “Active”. For the same molecule, the Activity [6] was “Active”, the IC50 [3] was > 100 µM and the Activity [7] was “Active”. For the same molecule, the Activity [10] was “inactive”, the IC50 [11] was 8.9 µM and the Activity [12] was “inactive”.
In the case of `CC1(C)CC(NC(=O)C(=O)Nc2ccc(Cl)cc2)CC(C)(C)N1`, the IC50 [1] is reported as > 100 µM, the Activity [9] is reported as “Active” and the IC50 [3] is reported as > 100 µM. It also gave an IC50 [11] of 29.3 µM.
`N[C@H]1Cc2ccccc2[C@@H]1NC(=O)C(=O)Nc1ccc(Cl)c(F)c1` gave an IC50 [1] of 53.9 µM, an IC50 [13] of 50 µM and an IC50 [14] of 50 µM. For the same molecule, the IC50 [15] was 50 µM, the Activity [6] was “Active” and the IC50 [16] was 50 µM. The IC50 [3] was 56.9 µM, the IC50 [17] was 50 µM and the Activity [7] was “Active”. For the same molecule, the Activity [10] was “Active”.
